# Experimental data of several laboratories.
# Protocols differ between the studies behind these lines.
# Matrix: plasma
Structure (SMILES),species,route,dose,notes,AUC(0-inf)
COc1nc(-c2cc(C)c(N[C@@H](C)c3c(F)cc(F)cc3F)nn2)ccc1-n1cnc(C)c1,male CD-1 mouse,intravenous,1 mg/kg,single dose,2500 ng·h/mL
COc1cc(OC)c2nccc(N3CCc4c(cc(Cn5ccnc5)cc4-c4cn(C)nc4C(F)(F)F)C3=O)c2c1,male CD-1 mouse,oral,50 mg/kg,,60600 ng·h/mL
COc1cc2c(Nc3ccc(Cl)c(Cl)c3F)ncnc2cc1OC[C@@H]1C[C@@H]2CN(C)C[C@@H]2C1,FVB mouse,oral,70 mg/kg,single dose,83000 ng·h/mL
Cc1ccc(NC(=O)c2ccc(CN3CCN(C)CC3)cc2)cc1Nc1nccc(-c2cncc(-c3oncc3C)c2)n1,male C57BL/6 mouse,oral,100 mg/kg/day,,38000 ng·h/mL
CCc1cc(OC)c2nccc(N3CCc4c(cc(Cn5ccnc5)cc4-c4cn(C)nc4C(F)(F)F)C3=O)c2c1,male CD-1 mouse,oral,50 mg/kg,,108000 ng·h/mL
c1ccc(-c2nc(N3CCC(c4ccccn4)C3)c3ccccc3n2)nc1 (stereo not drawn),female BALB/c mouse,oral,50 mg/kg,,10500 ng·h/mL
Cc1ccc2cncc(N3CCc4c(cc(Cn5ccnc5)cc4-c4cn(C)nc4C(F)(F)F)C3=O)c2c1,male CD-1 mouse,intravenous,3 mg/kg,,3870 ng·h/mL
CC(C)(C)c1ccc(O)c(CN(Cc2cc(C(C)(C)C)ccc2O)C2CCC(NC(N)=O)CC2)c1 (stereo not drawn),male C57BL/6 mouse,intraperitoneal,10 mg/kg,single dose,10800 ng·h/mL
CC[C@H](C)[C@@H]1NC(=O)[C@@](C)(NC(=O)[C@H](CCCNC(=N)N)NC(=O)[C@H](CC(C)C)NC(=O)[C@@H](NC(=O)[C@H](CCC(N)=O)NC(=O)[C@H](CC(C)C)NC(C)=O)[C@@H](C)O)CCCC=CCCC[C@@](C)(C(=O)N[C@@H](CC(C)C)C(=O)N[C@@H](Cc2ccc3ccccc3c2)C(N)=O)NC(=O)[C@H](CCCNC(=N)N)NC(=O)[C@H](CCC(N)=O)NC1=O,male BALB/c mouse,intraperitoneal,5 mg/kg,,102000 ng·h/mL
CN1C(=O)c2ccccc2[S@+]([O-])c2ccc(C(=O)NCCc3cccs3)cc21,male C57BL/6 mouse,intraperitoneal,30 mg/kg,single dose,7840 ng·h/mL
Cc1nc(-c2cnc(NC(C)C)n(C)c2=O)ccc1Oc1ccnc(-c2cnn(C)c2)c1,female mouse,oral,7.5 mg/kg,single dose,80400 ng·h/mL
COc1ccc2nccc(N3CCc4c(cc(Cn5ccnc5)cc4-c4cn(C)nc4C(F)(F)F)C3=O)c2c1,male CD-1 mouse,oral,50 mg/kg,,33800 ng·h/mL
COc1cc(C(=O)N2CCC(N3CCN(C)CC3)CC2)ccc1Nc1ncc2c(n1)N(C)c1ccccc1C(=O)N2C,mouse,intravenous,1 mg/kg,,2970 ng·h/mL
Cc1cc(Nc2ccc(S(F)(F)(F)(F)F)cc2)n2ncnc2n1,male Swiss mouse,oral,100 mg/kg,single dose,942 µM·h
COc1ccc2nc(-c3ccccn3)c(N(C)c3ccc(F)cc3)n2c1,male CD-1 mouse,oral,50 mg/kg,fasted,969 ng·h/mL
CNC(=O)c1cc(OC)cc2c(N3CCc4c(cc(Cn5ccnc5)cc4-c4cn(C)nc4C(F)(F)F)C3=O)ccnc12,male CD-1 mouse,intravenous,3 mg/kg,,3300 ng·h/mL
COc1nc(-c2cc(C)c(N[C@@H](C)c3cc(F)cc(F)c3)nn2)ccc1-n1cnc(C)c1,male CD-1 mouse,oral,5 mg/kg,single dose,13800 ng·h/mL
COc1ccc2c(=O)cc(-c3ccccc3)oc2c1O,male CD-1 mouse,oral,50 mg/kg,,1.67 ng·h/mL
CNCCN(C)c1cc(C#N)cc(CCc2cc(C)cc(N)n2)c1,male BALB/c mouse,oral,10 mg/kg,,182 ng·h/mL
CC=Cc1ccc(O)c(OC)c1,mouse,intranasal,100 mg/kg,,10100 ng·h/mL
CCc1cc(C(=O)NC)c2nccc(N3CCc4c(cc(Cn5ccnc5)cc4-c4cn(C)nc4C(F)(F)F)C3=O)c2c1,male CD-1 mouse,oral,50 mg/kg,,122000 ng·h/mL
